Shown is part of a subset that was picked to be rich in hits.
T cruzi intra – inhibitors of intracellular Trypanosoma cruzi; AID 651903; intracellular Trypanosoma cruzi in host cells, plate reader; 22,000 tested, 4.9% active; activity score (inhibition), % at 5.01 µM; in the data active = activity score above about 55%;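 note: parasites and compound incubated about four days before reading; 0% = median of neutral control wells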
YB-1 expr inh – YB-1 expression inhibition; U2OS, qRT-PCR YB-1 vs CDIP delta delta Cp, 16 h; hits give high values; zero = DMSO, each unit about twofold; delta delta Cp (YB-1 minus CDIP) (concentration not given with the values); 30,000 tested, 0.37% active; AID 434959;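 active = delta delta Cp rounded down to an integer at or above 3, about 3 SD of DMSO wells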;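 note: higher means less YB-1 transcript or more CDIP transcript relative to DMSO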
INS-1E ATP HTS – INS-1E beta cell protection from cytokine death; INS-1E cytokine-induced death, ATP luminescence, 48 h; normalised: neutral wells 0, positive control 100; protection from cytokine-induced ATP loss, % at 10 µM; AID 488910; 20,000 tested, 0.1% active;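 active = mean replicate protection from cytokine-induced ATP loss at least 50% and at least 75% of replicates each reaching 50%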
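Assay system: INS-1E rat insulinoma cells. Amount: 8000 cells per well. Medium: phenol-red-free RPMI with 5% fetal bovine serum. Reagent: IL-1β, TNF-α and IFN-γ cytokine mix. Doses: one compound concentration, pin transfer. Schedule: 48 h co-treatment, 10 min post-lysis read. Detection: CellTiter-Glo luminescence measuring cellular ATP.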
Starred values were filed as active, the others as inactive; ? = inconclusive; / = not tested or not shown.

SMILES	T cruzi intra	YB-1 expr inh	INS-1E ATP HTS
COc1ccc(CN(C)C[C@@H]2Oc3c(NC(=O)c4nc5ccccc5s4)cccc3C(=O)N([C@H](C)CO)C[C@H]2C)cc1	57*	-0.35	-18
C[C@@H]1CN([C@H](C)CO)C(=O)c2cccc(NS(=O)(=O)c3cn(C)cn3)c2O[C@@H]1CN(C)CC1CCCCC1	60*	0.5	1
Clc1ccccc1/C=C/C=Nc1ccc(N2CCOCC2)cc1	/	0.031	/
COc1cc(CCC(O)CC(O)CCc2ccc(O)c(O)c2)ccc1O (stereo not drawn)	/	-0.18	/
CCOC(=O)c1cnc2c(cnn2CC)c1NN=C(C)C	/	4.9*	/
C[C@@H]1CCCCO[C@@H](CN(C)CC2CCCCC2)[C@@H](C)CN([C@H](C)CO)C(=O)c2cc(NC(=O)c3ccccc3)ccc2O1	23	-0.42	-9
C[C@@H]1CN([C@@H](C)CO)C(=O)c2cccc(NC(=O)Nc3ccccc3)c2O[C@H]1CN(C)Cc1ccc(Oc2ccccc2)cc1	76*	-0.21	-25
C[C@H]1CN([C@@H](C)CO)C(=O)c2cc(NS(=O)(=O)c3ccccc3)ccc2O[C@H]1CN(C)Cc1ccc(Cl)c(Cl)c1	52*	-0.55	/
O=C(CCCCCCC(=O)Nc1ccccc1O)N/N=C/c1cc(Br)cc([N+](=O)[O-])c1O	7	-0.39	-13
C/C(=C/CCC(CO)C1CCC2(C)C3CCC4C(C)(C)C(OC5OC(CO)C(O)C(O)C5O)CCC45CC35CCC12C)COC1OC(COC2OC(CO)C(O)C(O)C2O)C(O)C(O)C1O (stereo not drawn)	/	5.8*	/
C/S(=N\S(=O)(=O)c1ccc(Cl)cc1)c1ccccc1 (stereo not drawn)	/	-0.061	/
C[C@@H]1CN([C@@H](C)CO)C(=O)c2cccc(NC(=O)Nc3ccc(F)cc3)c2O[C@@H]1CN(C)Cc1ccc(-c2ccccc2)cc1	69*	-0.031	-67
C[C@@H]1CN([C@@H](C)CO)C(=O)c2cc(NC(=O)Nc3ccc4c(c3)OCO4)ccc2O[C@H]1CN(C)Cc1ccc(C(=O)Nc2ccccc2N)cc1	55	-0.17	-19
CCOC(=O)c1cnn(C(=O)Cc2cccc(OC)c2)c1N	/	5.2*	/
C[C@@H]1CN([C@@H](C)CO)C(=O)c2cccc(NC(=O)Nc3ccc(C(F)(F)F)cc3)c2O[C@H]1CN(C)Cc1ccc(Cl)c(Cl)c1	78*	0.021	-52
O=C(Nc1ccc(S(=O)(=O)NC23CC4CC(CC(C4)C2)C3)cc1)C1CC1	/	-0.18	/
C[C@@H]1CN([C@H](C)CO)C(=O)CCCn2nncc2CO[C@@H]1CN(C)Cc1ccc(-c2ccccc2)cc1	60*	-0.32	/
Cc1ccc(/C(C#N)=C/c2ccc(N(C)C)cc2)cc1	/	-0.39	/
O=C(O)C1=C[C@@H](c2ccccc2)C[C@@H](OCc2ccc(CO)cc2)O1	/	-0.23	/
O=C(CCCCCC(=O)Nc1ccccc1O)N/N=C/c1ccc(OCCO)cc1	-16	0.17	2
C=C(C(=O)O)C1C(OC(=O)/C(=C/CO)CO)CC(C)(O)C2CC(OC(C)=O)C(C)=CC12 (stereo not drawn)	/	-0.11	/
O=C(N/N=C/c1cc(Cl)cc(Cl)c1O)c1ccccc1O	73*	0.19	-115
Cc1ccc(S(=O)(=O)N(C)C[C@@H]2Oc3ccc(NS(=O)(=O)c4ccc(Cl)cc4)cc3CC(=O)N([C@H](C)CO)C[C@H]2C)cc1	-9	-0.08	1
O=C1C[C@@](C(=O)NCc2ccccc2)(c2ccc([N+](=O)[O-])cc2)[C@@H](c2ccc(CO)cc2)N1C1CCCCC1	/	0.57	/
CCCC1C2C(=O)N(c3ccccc3)C(=O)C2ON1c1ccc(Cl)c(Cl)c1 (stereo not drawn)	/	-0.016	/
SMILES	T cruzi intra	YB-1 expr inh	INS-1E ATP HTS
S=C1NCN(C2CCCCC2)CN1	/	0.44	/
C[C@@H]1CN([C@@H](C)CO)C(=O)c2cc(NS(=O)(=O)c3ccc(Cl)cc3)ccc2O[C@@H]1CN(C)Cc1ccc(Cl)c(Cl)c1	58*	-0.03	-15
CC(=O)O[C@H]1CC[C@@]2(C)C(CC[C@]3(C)C2C(=O)C=C2C4[C@@H](C)[C@H](C)CC[C@]4(C(=O)O)CC[C@]23C)C1(C)C (stereo partly drawn)	/	0.032	/
O=C(Nc1cc(S(=O)(=O)c2ccccc2)cs1)c1ccc(Cl)cc1	/	0.12	/
COc1ccc(NC(=O)Nc2cccc3c2O[C@H](CN(C)C(=O)Nc2c(C)noc2C)[C@H](C)CN([C@@H](C)CO)C3=O)cc1	25	-0.21	12
Cc1ccc(S(=O)(=O)Nc2ccc3c(c2)C(=O)N([C@H](C)CO)C[C@H](C)[C@@H](CN(C)Cc2ccc(Cl)c(Cl)c2)OCCCC[C@@H](C)O3)cc1	?	0.24	-17
c1ccc(-c2nnc(-c3cccc4ccccc34)o2)cc1	/	-0.088	/
Cc1noc(C)c1NC(=O)N(C)C[C@H]1Oc2c(NC(=O)CCCCCC(=O)Nc3ccccc3N)cccc2C(=O)N([C@H](C)CO)C[C@@H]1C	-19	-0.17	-5
Cc1cc(C(=O)Nc2cccc3c2O[C@@H](CN(C)Cc2ccc(C(=O)Nc4ccccc4N)cc2)[C@@H](C)CN([C@H](C)CO)C3=O)n(C)n1	54	-0.73	-15
CC(C)(C)OC(=O)NC1(/C=N/NC(=O)CCCCCC(=O)O)CCCC1	-15	-0.64	4
C[C@@H]1CN([C@@H](C)CO)C(=O)c2cccc(NS(=O)(=O)c3cccs3)c2O[C@@H]1CN(C)Cc1ccc(C(=O)O)cc1	-13	0.56	2
COc1ccc(S(=O)(=O)NC2CCN(Cc3cccc(OCCO)c3)CC2)cc1	/	-0.26	/
Cc1noc(C)c1S(=O)(=O)Nc1cccc2c1O[C@H](CN(C)Cc1ccc(C(=O)Nc3ccccc3N)cc1)[C@H](C)CN([C@H](C)CO)C2=O	60*	-0.22	-14
C[C@@H]1CN([C@H](C)CO)C(=O)Cc2cc(NS(=O)(=O)c3ccc(Cl)cc3)ccc2O[C@H]1CN(C)Cc1ccc(Oc2ccccc2)cc1	64*	-0.14	-11
C[C@@H]1CN([C@@H](C)CO)C(=O)Cc2cc(NS(=O)(=O)c3ccc(F)cc3)ccc2O[C@@H]1CN(C)Cc1ccc(Oc2ccccc2)cc1	75*	0.14	-25
C[C@@H]1CN([C@@H](C)CO)C(=O)c2cccc(NC(=O)Nc3ccc(C(F)(F)F)cc3)c2O[C@H]1CN(C)Cc1ccc(C(=O)Nc2ccccc2N)cc1	?	-0.21	-26
O=C(NO)c1cccc(C(=O)N/N=C/c2c(O)cc(O)cc2O)c1	-5	-0.15	-5
C[C@H]1CN([C@@H](C)CO)C(=O)c2cccc(NC(=O)Nc3ccc(C(F)(F)F)cc3)c2O[C@H]1CN(C)C(=O)Nc1ccc(F)cc1	60*	0.52	-57
Cc1noc(C)c1S(=O)(=O)N(C)C[C@@H]1Oc2ccc(NC(=O)Nc3ccccc3)cc2CC(=O)N([C@@H](C)CO)C[C@@H]1C	-25	-0.72	6
O=C1CC(C2CCCO2)C(=O)N1c1cccc(C(F)(F)F)c1 (stereo not drawn)	/	5.8*	/
C[C@@H]1CCCCO[C@H](CN(C)Cc2ccc(Cl)c(Cl)c2)[C@@H](C)CN([C@H](C)CO)C(=O)c2cc(NS(=O)(=O)c3cccs3)ccc2O1	17	-0.21	-24

Assay outcomes (PubChem)
